Experimental data published in the RNAGym collection of RNA variant scans (doi:10.1126/science.aae0568).
Variants at the floor of the assay were thinned out.

B1: tRNA (parent)
chain: GUUCCGUUGGCGUAAUGGUAACGCGUCUCCCUCCUAAGGAGAAGACUGCGGGUUCGAGUCCCGUACGGAACG

Variants of: B1
Assay: yeast fitness relative to wild type (ratio to wild type); higher = fitter; tRNA-Arg(CCU), competitive growth, 37 C, YPD
Method in brief: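 Amplicons of the tRNA-Arg(CCU) gene were sequenced, 100-nucleotide paired-end, from the start population and from each end population of a pooled yeast competition. The competition, in six parallel replicates, lasted 24 hours in YPD at 37°C. Fitness relative to wild type was calculated from changes in genotype frequencies. Genotypes had to have ≥ 100 starting reads, and estimates < 0.5 were set to 0.5.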

GUUCCGUUGGCGUAAUGCCAACGCGUCUAGCUCCUAAGGAGAAGACUGCGGGUUCGAGUCCCGUACGGAACG and GUUACGUUGGCGUAAUGGGAACGCGUCUCCCUCCUAAGGAGAAGGUUGCGGGUUCGAGUCCCGUACGGAACG cannot be ordered by yeast fitness: at most 0.5 for the first, at most 0.5 for the second.

Compared with GUUCUGUUGGUGUAAUGGUAUCGCGUCUCCCUCCUAAGGAGAAGACUGCGGGUUCGAGUCCCGUACGGAACG, GGUCCAUUGGCGUAAUGGUAACGCGUCUCCCUCCUAAGGAGAAGACUGGGGGUUCGAGUCCCGUACGGAACG is lower in yeast fitness: 0.696 for the first, at most 0.5 for the second.

Going from GUUCCGUUGGCGUAAUGGUAACGCGACUCCCUACUAGGGAGAAGACUGCGGGUUCGAGUCCCGUACGGAACG to GUUCCGUUGGCGUAAUGGUAACGCGUCUUCCUCCUAAGGAGAUGAAUGCGGGUUCGAGUCCCGUACGGAACG, the yeast fitness rises from 0.581 to 0.76.

First: GUUACAUUGGCGUAAUGGUAACGCGUCUCCCUCCUAAGGAGAAGACUGCGGCUUCGCGUCCCCUACGGAACG
Second: GUUCCGUUGGCGUGAUGGUAACGCGUCUCCCUCCUAAGCAGAAGACUGCGGGUUAGAGUCCCGUGCGGAACG
The yeast fitness of the first is higher: 0.537 for the first, at most 0.5 for the second.

GUUCCGUUGGCGUAAUGGGAACGCGUCUCCCUCCUAAGGAGAAGACUGUGGGUCCGAGUCCAGUACGGAACG and GUUCCGUUGGUGUGAUGGUAACGGGUUUCCCUCCUAAGGAACAGACUGCGGGUUCGAGUCCCGUAUGGAACG cannot be ordered by yeast fitness: at most 0.5 for the first, at most 0.5 for the second.

Going from GUUCCGUUGGCGUAAUGCUACCGCGUCUCCCUCCUAAGGAGAAGACUGCGGGUUCGAGUCCCGUACGGUACG to GUUGCGUUGGCGUAAUGGUAACGCGUCUCCCUCCUCAGGAGAAGACUGCGGGUUCGAGUCCCGUACGGAACG, the yeast fitness rises from at most 0.5 to 0.745.

Going from GUUCCGUUGGCCUAAUGGUAACGCGUCUCCCUCCAAAGGAGAAGACUGCGGGUUCGAGUCCCGUACGGAACG to GUUCCGUUGGCGUAAUGGUUAGGCGUCUCCCUCCUAAGGAGAAGACUGCGGGUUCGAGUGCCGUAGGGAACG, the yeast fitness falls from 0.774 to at most 0.5.

Going from GUUCCGUUGGCGUAAUGGUUACGCGUCUCCCUCCUAAGGAGAAGACUGCGGGUUCGAGUCCUGUACGGAUCG to GUUCCGUUGGCGUAGUGGUAACGCGUCUCCCUCCUAAGGAGAAGACUCCGGGUUCGAGUCCCGUACGGUACG, the yeast fitness falls from 0.65 to 0.636.

Compared with GUUCCGUUGGCGUAAUGGUAACGCGUCUUUCUCCUAAGGAGAAGACUGCGGGUUCGAGUCACGUACGGAACG, GUUCCGUUGGCGUAAUGGUAACGCGUCUCCCUCCCAAGGAGAAGACUGCGGGUUCGAGUCCAGUACGGUACG is higher in yeast fitness: at most 0.5 for the first, 0.551 for the second.

GUUCCGUUGGCGUCAUGGUAACGCGUCUCUCUCCUAAGGAGAAGACUGCCGGUUCGAGUCCCGUAUGGAACG and GUUCCGUUGGCGUACUGGUAACGCGUCUCCCUCCUAAGGAGAAGACUGCGGGUUCGAAUCACGUACGGAACG cannot be ordered by yeast fitness: at most 0.5 for the first, at most 0.5 for the second.

Compared with GUUCCGUUCGCGUAAUGGUAACGCGUCUUCCUCCUAAGGAGAAGACUGCGGGUUUGAGUCCCGUACGGAACG, GUUCCGUAGGCGUAAUGGUAACGCGUCUCCCUCCUAAGGAGAAGACUGCGGGUUCGAGUCCCGUAUGGAACG is higher in yeast fitness: 0.572 for the first, 0.775 for the second.

Going from GUUCCGUUGGCGUAAUGGUAACGGGUCUCCCUCCUGAGCAGAAGACUGCGGGUUUGAGUCCCGUAUGGAACG to GUCCCGUUGGCGUAAUGGUAACGCGUCUCCCUCCUAAGGAGAAGACUGCGGGUUCGAGUCCCGUACGCAACG, the yeast fitness rises from at most 0.5 to 0.845.

First: GUUCCGUUGGCGUAAUGGUAACGCGUCUCCCUCCUAAGGAGAUGACUGCGGGUUAGAGUCCCGUAUGGAACG
Second: GUUCCGUUGGCGUAAUGGUAACGCGUCUCCCUCCUAAGGAGAAGACUGCGAGUUCGAGUCCCGUACGGAACG
The yeast fitness of the first is lower: 0.6 for the first, 0.917 for the second.

First: GUUCCGUUGGCGUGAUGGUCACGCGUCUCCCUCCUAAGGAGAAGACUGCGGGUUCGAGUCCCGUACGGAACG
Second: GUUCCGUUGGCGUAAUGGUAACGCGUCUCCCACCUAAGGAGAGGACUGCGGGAUCGAGUCCCGUACGGAACG
The yeast fitness of the first is higher: 0.813 for the first, at most 0.5 for the second.

GUUCCGUUGGCGUAAUGGGACCGCGUCUCCCUCCUAAGGAGAAGACUGCGGGUUGGAGACCCGUACGGAACG and GUUCCGUUGGCGUACCGGUCACGCGUCUCCCUCCUAAGGAGAAGACUGCGGGUCCGGGUCCCGUACGGAACG cannot be ordered by yeast fitness: at most 0.5 for the first, at most 0.5 for the second.

First: GUUCCGUUGGCGUAAUGGUAACGCGUCUCCUUCCUAAGGAGAAGACUACGGGUUCGAGUCCCGUGCGGAACG
Second: GUUCCGUUGGCGUAAUGGUAACGCGUCUCCCUCCUAAGAAGCAGACUGCGGGUUCGAGUCUCGUACGGAACG
The yeast fitness of the first is higher: 0.917 for the first, 0.542 for the second.

First: GUUCCGUUGACGUAAUGGUAACGCGUCUCCCUCCUAAGGAGAAGACUGCGGGUUCGAGUCCCGUAAGGAACG
Second: GUUCCGUUGGCGUAAUGGUAACGCGUCUCCGUCCUAAGGAGAAGACUGCGGGUUCGAGUCCAGUACGGACCG
The yeast fitness of the first is higher: 0.545 for the first, 0.54 for the second.

First: GUUCCGUUGGCGUAAUGGUAACGCGUCUCCCUCCCAAGCAGAAGACAGCGGGUUCGAGUCCCGUACGGAACG
Second: GUUCGGUUGGCGUAAUGGUAACGCGUCUCCCUCCUAAGGAGAAGACUGCGGGCUCGAGUCCCGUACGGAACG
The yeast fitness of the first is lower: at most 0.5 for the first, 0.866 for the second.

Variant GUUCCGUUGGUGUAAUGGUAGCGCGUCUUCCUCCUAAGGAGAAGACUGCGGGUUGGAGUCCCGUACGGAACG has a yeast fitness of at most 0.5.
